Source: the RNAGym collection of RNA variant scans (doi:10.1101/gad.245936.114)
Fewer inactive variants are shown than the library holds.

B1: tRNA (parent)
chain: CUCUCGGUAGCCAAGUUGGUUUAAGGCGCAAGACUUUAAUUUAUCACUACGAAAUCUUGAGAUCGGGCGUUCGACUCGCCCCCGGGAGAUUUUUUCCUCGAGCAA

Variants of: B1
Assay: nonsense suppression (GFP-seq) (ratio to wild type); higher = more function; SUP4oc tRNA, yeast GFP reporter sort-seq
Outline: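 Yeast carrying genome-integrated SUP4oc tRNA variants from a library with ~3% random mutations were grown in raffinose/galactose medium with 80 mg/L adenine. Each strain also carried a galactose-driven GFP ochre reporter and RFP. Cells were sorted into GFP/RFP bins, and each bin was Illumina-sequenced (phred ≥30). Nonsense suppression (GFPSEQ) is the bin median GFP/RFP, weighted by each variant's estimated cell share per bin, relative to wild-type SUP4oc; variants needed ≥100 reads and ≥30 cells.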

Variant | nonsense suppression
CUCUCGGUAGCCAAGUUGGUUGAAGGCGCAAGACUUUAAUUUAUCACUACGAAAUCUUGAGAACGGGCGUUCGACUCGCCCCCGGGAGAUUUUUUCCUCGAGCAA [U22G U63A] | 0.939
CUCUCGGUAGCCAAGUUGGUUGAAGGCGCAAGACUUUAAUUUAUCACUACGAAAUCUUGAGACCGGGCGUUCGACUCGCCCCCGGGAGAUUUUUUCCUCGAGCAA [U22G U63C] | 0.868
CUCUCGGUAGCCAAGUUGGUUUCCGGCGCACGACUUUAAUUUAUCACUACGAAAUCUUGAGAUCGGGCGUUCGACUCGCCCCCGGGAGAUUUUUUCCUCGAGCAA [A23C A24C A31C] | ≤ 0.026
CUCUCGGUAGCCAAGUUGGUUUCAGGCGCGAGACUUUAAUUUAUCACUACGAAAUCUUGAGAUCGGGCGUUCGACUCGCCACCGGGGGAUUUUUUCCUCGAGCAA [A23C A30G C81A A87G] | ≤ 0.026
CUCUCGGUAGCCAAGUUGGUUUCAGGCGCAAGACGUUAAUUUAUCACUACGAAAUCUUGAGAUCGGGCGUUCGACUCGCCCCCGGGAGAUUUUUUCCUCGAGCAA [A23C U35G] | ≤ 0.026
CUCUCGGUAGCCAAGUUGGUUGAAGGCGCAAGACUUUAAUUUAUCACUACGAAACCAUGAGAUCAGGCGUUCGACUCGCCCCCGGGAGAUUUUUUCCUCGAGCAA [U22G U55C U57A G65A] | ≤ 0.026
CUCUCGGUAGCCAAGUUGGUUUCAGGCGCAAGACUUUAAUUUAUCACUACGAAAUCUUGAGAUCGGGCGUUCGACUCGCCCGCGGGAGAUUUUUUCCUCGAGCAA [A23C C82G] | ≤ 0.026
CUCUCGGUAGCCAAGUUGGUUGAAUGCGCAAGACUUUAAUUUAUCACUACGAAAUCUUGAGAUCGAGCGUUCGACUCGCCCCCGGGAGGUUUUUUCCUCGAGCAA [U22G G25U G66A A89G] | ≤ 0.026
CUCUCGGUAGCCAAGUUGGUUCAAGGCGCAAGACUUUAAUUUAUCACUACGAAAUCUUGAGACCGGGCGUUCGACUCGCCCCCGGGAGAUUUUUUCCUCGAGCAA [U22C U63C] | 1.2
CUCUCGGUAGCCAAGUUGGUUUCAGGCGCAAGACUUUAAUUUAUCACUACGAAAUCUUGAGAUCGGGCGUUCGACGCGCCCCCGGGAAAUUUUUUCCUCGAGCAA [A23C U76G G88A] | ≤ 0.026
CUCUCGGUAGCCAAGUUGGUUCAAGGCGCAAGACUUUAAUUUAUCACUACGAAAUCUUGAGAUCGGGCGUUCAACUCGCCCCCGGGAGAUUUUUUCCUCGAGCAA [U22C G73A] | 0.848
CUCUCGGUAGCCAAGUUGGUUUCAGGCGCAAGAUUUUAAUUUAUCACUACGAAAUCUUGAGAUCGGGCGUUCGACUCUCCCCCGGGAGAUUUUUUCCUCGAGCAA [A23C C34U G78U] | ≤ 0.026
CUCUCGGUAGCCAAGUUGGUUGAAGGCGCAAGACUUUAAUUUAUCACUACGAAAUCUUGAGAUCGGGCGUUCGACUCGCCCCCGGGGGAUUUUUUCCUCGAGCAA [U22G A87G] | 0.886
CUCUCGGUAGCCAAGUUGGUUGAAGGCGCAAGACUUUAAUUUAUCACUACGAAAUCUUGAGAUCGGGCGUUCGACUCGCCCUCGGGAGAUUUUUUCCUCGAGCAA [U22G C82U] | 0.913
CUCUCGGUAGCCAAGUUGGUUGAAGGCGCAAGAAUUUAAUUUAUCACUACGAAAUCUUGAGAUCGGGCGUUCGACUCGCCCCCGAGAGAUUUUUUCCUCGAGCAA [U22G C34A G85A] | ≤ 0.026
CUCUCGGUAGCCAAGUUGGUUUCAGGCGCAAGACUUUAAUUUAUCACUACGAAAUCUUCACAUCGGGCGUUCGACUCGCCCCCGGGAGAUUUUUUCCUCGAGCAA [A23C G59C G61C] | ≤ 0.026
CUCUCGGUAGCCAAGUUGGUUUCAGGCGCAAGACUUUAAUUUAUCACUACGAAAUCUUCAAAUCGGGCGUUCGACUCGCCCCCGGGAGAUUUUUUCCUCGAGCAA [A23C G59C G61A] | ≤ 0.026
CUCUCGGUAGCCAAGUUGGUUGAAGGCGCAAGACUUUAAUUUAUCACUACGAAACCUUGAGAUCCGGCGUUCGACUCGCUCCCGGGAGAUUUUUUCCUCGAGCAA [U22G U55C G65C C80U] | ≤ 0.026
CUCUCGGUAGCCAAGUUGGUUGAAGGCGCAAGACUUUAAUUUAUCACUACGAAAUCUUGCGAUCGGGCGUUCGACUCGCCCCCGGGAGAUUUUUUCCUCGAGCAA [U22G A60C] | 0.175
CUCUCGGUAGCCAAGUUGGUUUCAGGCGCUAGAGUUUAAUUUAUCACUACGAAAUCUUGAGAUCGGGCGCUGGACUCGCCCCCGGGAGAUUUUUUCCUCGAGCAA [A23C A30U C34G U70C C72G] | ≤ 0.026
CUCUCGGUAGCCAAGUUGGUUCAAGGCGCAAGACUUUAAUUUAUCACUACGAAAUCUUGAGAUCGGGCGUUCAACUCGCUCCCGGGAGAUUUUUUCCUCGAGCAA [U22C G73A C80U] | 0.0265
CUCUCGGUAGCCAAGUUGGUUGAAGGCGCAUGACUUUAAUUUAUCACUACGAAAUCUUGAGAUCGGGCGUUCGACUCGCCCCCGGGAGAUUUUUUCCUCGAGCAA [U22G A31U] | 0.0872
CUCUCGGUAGCCAAGUUGGUUGAAGGCUCAAGACUUUAAUUUAUCACUACGAAAUCUUGAGUUCGGGCGUUCUACUCGCCCCCGGGAGAUUUUUUCCUCGAGCAA [U22G G28U A62U G73U] | ≤ 0.026
CUCUCGGUAGCCAAGUUGGUUGAAGGCGCAAGACUUUAAUUUAUCACUACGAAUUCUUGAGAUCGGGCGUUCGACUCGCCCCCGGGAGAUUUUUUCCUCGAGCAA [U22G A54U] | 1.12
CUCUCGGUAGCCAAGUUGGUUUCAGGCGCAAGACUUUAAUUUAUCACUACGAAAUCCUGAGAUCGGGCGUUCGACUCGCCCCCGGGAGAUUUUUUCCUCGAGCAA [A23C U57C] | ≤ 0.026
CUCUCGGUAGCCAAGUUGGUUCAAGGCGCAAGACUUUAAUUUAUCACUACGAAAUCUUGAGAUCGGGCGUUCGACCCGCCCCCGGGAGAUUUUUUCCUCGAGCAA [U22C U76C] | 1.02
CUCUCGGUAGCCAAGUUGGUUUCAGGCGCAAGACUUUAAUUUAUCACUACGAAAUCUUGAGAUCGGGCGUUCGACUCGCCCCCGGGAAAUUUUUUCCUCGAGCAA [A23C G88A] | ≤ 0.026

Variant | nonsense suppression
CUCUCGGUAGCCAAGUUGGUUCAAGGCGCAAGACUUUAAUUUAUCACUACGAAAUCUGGAGAUCGGGCGUUCGACUCGCCCCCGGGAGAUUUUUUCCUCGAGCAA [U22C U58G] | ≤ 0.026
CUCUCGGUAGCCAAGUUGGUUGAAUGCGCAAGACUUUAAUUUAUCACUACGAAAUCUUGAGAUCGUGCGUUCGACUCGCCCCCGGGAGAUUUUUUCCUCGAGCAA [U22G G25U G66U] | ≤ 0.026
CUCUCGGUAGCCAAGUUGGUUUCAGGCGCAAGACUUUAAUUUAUCACUACGAAAUCUGGAGAUGGGGCGUUCGACUCGCCCCCGGGAGAUUUUUUCCUCGAGCAA [A23C U58G C64G] | ≤ 0.026
CUCUCGGUAGCCAAGUUGGUUGACGGCGCAAGACUUUAAUUUAUCACUACGAAAUCUUGAGAUCGGGCGUUCGACUCGCCCCCGGGAGAUUUUUUCCUCGAGCAA [U22G A24C] | 0.817
CUCUCGGUAGCCAAGUUGGUUUCAAGCGCAAGACUUUAAUUUAUCACUACGAAAUCUUGAGAUCGGGCGUUCGACUCGCCCCCGGGAGAUUUUUUCCUCGAGCAA [A23C G25A] | ≤ 0.026
CUCUCGGUAGCCAAGUUGGUUGAAGGCGUAAGACUUUAAUUUAUCACUACGAAAUCUUGAGAUCGGGCGUUCGACUCGCCCCCGGGAGAUUUUUUCCUCGAGCAA [U22G C29U] | 1.15
CUCUCGGUAGCCAAGUUGGUUGAAGGCGCAAGACUUUAAUUUAUCACUACGAAAUCUUGAGAUCGGGCGUUCGAUUCGCCCCCGGGAGAUUUUUUCCUCGAGCAA [U22G C75U] | 0.981
CUCUCGGUAGCCAAGUUGGUUGAAGGCGCAAGACUUUAAUUUAUCACUACGAAAUCUUGAGAUCGGGCGUUCGAAUCGCCCCCGGGAGAUUUUUUCCUCGAGCAA [U22G C75A] | 0.927
CUCUCGGUAGCCAAGUUGGUUCAAGGCGCAAGACUUUAAUUUAUCACUACGAAAUCUUGAGACCGGGUGUUCGACUCGCCCCCGGGAGAUUUUUUCCUCGAGCAA [U22C U63C C68U] | 0.0629
CUCUCGGUAGCCAAGUUGGUUCAAGGCGCAAGACUUUAAUUUAUCACUACGAAAUCUUGAGAUCGGGCGCUCAACUCGCCCCCGGGAGAUUUUUUCCUCGAGCAA [U22C U70C G73A] | ≤ 0.026
CUCUCGGUAGCCAAGUUGGUUGAAGGCGCAAGACUUUAAUUUAUCACUACGAAGUCUUGAGAUCGGGCGUUCAACUCGCCCCCGGGAGAUUUUUUCCUCGAGCAA [U22G A54G G73A] | ≤ 0.026
CUCUCGGUAGCCAAGUUGGUUGAAGGCGCAAGACUUUAAUUUAUCACUACGAAAUCUUGAGAUCGGGCGUUCGACUCUCCCCCGAGAGAUUUUUUCCUCGAGCAA [U22G G78U G85A] | 0.788
CUCUCGGUAGCCAAGUUGGUUGAAGGCGCAAGACUUUAAUUUAUCACUACGAAAUCUUGAGAUCGGGCGUUCGACUCACCCCCGGGAGAUUUUUUCCUCGAGCAA [U22G G78A] | 0.173
CUCUCGGUAGCCAAGUUGGUUGAAGGCGCAAGACUUUAAUUUAUCACUACGAAAUCUUGAGAUCGGGCGUUCGACUCUCCCCCGGGAGAUUUUUUCCUCGAGCAA [U22G G78U] | 0.112
CUCUCGGUAGCCAAGUUGGUUGAAGGCGCAAGACUUUAAUUUAUCACUACGAAAUCUUGAGAUCGGGCGUUCGACUCCCCCCCGGGAGAUUUUUUCCUCGAGCAA [U22G G78C] | 0.0318
CUCUCGGUAGCCAAGUUGGUUGAAGGCGCGAGACUUUAAUUUAUCACUACGAAAUCUUGAGAUCGGGCGUUCGACUCGCCCCCGGGAGAUUUUUUCCUCGAGCAA [U22G A30G] | 0.781
CUCUCGGUAGCCAAGUUGGUUGAAGGCGCUAGACUUUAAUUUAUCACUACGAAAUCUUGAGAUCGGGCGUUCGACUCGCCCCCGGGAGAUUUUUUCCUCGAGCAA [U22G A30U] | 0.184
CUCUCGGUAGCCAAGUUGGUUUCAGGCGCAAGACUUUAAUUUAUCACUACGAAAUCUUGAGAUCGGGCGUUCGACGCGCCCCCGGGAGAUUUUUUCCUCGAGCAA [A23C U76G] | ≤ 0.026
CUCUCGGUAGCCAAGUUGGUUCAAGGCGCAAGACUUUAAUUUAUCACUACGAAAUCUUGAUACCGGGCGUUCGACUCGCCCCCGGGAGAUUUUUUCCUCGAGCAA [U22C G61U U63C] | 0.17
CUCUCGGUAGCCAAGUUGGUUGAAGGCGCAAGACUUUAAUUUAUCACUACGAAAUCUUGAGAUCGGGGGUUCGACUCGCCCCCGGGAGAUUUUUUCCUCGAGCAA [U22G C68G] | ≤ 0.026
CUCUCGGUAGCCAAGUUGGUUGAAGGCGCAAGACUUUAAUUUAUCACUACGAAAUCUUGAGAUCGGGCGUUCGACUCGCCCCCGGGAGAUUUUUUCCUCGAGCAA [U22G] | 0.989
CUCUCGGUAGCCAAGUUGGUUGAAGGCGCAAGACUUUAAUUUAUCACUACGAAUUCUUGAGAUCGGGCGUUCGACUCGCCCCCGGGAUAUUUUUUCCUCGAGCAA [U22G A54U G88U] | ≤ 0.026
CUCUCGGUAGCCAAGUUGGUUGAAGGCGCAAGACUUUAAUUUAUCACUACGAAAUCUUGAGAUCGGGCGUUCAACUCGCCCCCGGGAGAUUUUUUCCUCGAGCAA [U22G G73A] | 0.854
CUCUCGGUAGCCAAGUUGGUUGAAGGCGUAAAACUUUAAUUUAUCACUACGAAAUCUUGAGAUCGGGCGUUCGACUCGCCCCCGGGAGAUUUUUUCCUCGAGCAA [U22G C29U G32A] | ≤ 0.026
CUCUCGGUAGCCAAGUUGGUUGAAGGCGCAUGACUUUAAUUUAUCACUACGAAAUCUUGAGACCGGGCGUACGACUCGCCCCCGGGAGAUUUUUUCCUCGAGCAA [U22G A31U U63C U71A] | ≤ 0.026
CUCUCGGUAGCCAAGUUGGUUCAAGGCGCAAGACUUUAAUUUAUCACUACGAAAUCUUGAGAUCGGGCGUUCGACUCCCCCCCGGGAGAUUUUUUCCUCGAGCAA [U22C G78C] | 0.195
CUCUCGGUAGCCAAGUUGGUUGAAGGCGCAAGACUUUAAUUUAUCACUACGAAAUCUUGAGAUCGGGCGUUCGACUCGCCCCCGUGAGAUUUUUUCCUCGAGCAA [U22G G85U] | 0.796
